ABCB1 inh: blocks JC-1 efflux by human ABCB1 transporter; P08183; inhibition, % at 6.6 µM; AID 1326; 0.067% of 190,000 active; CCRF-Adr cells, flow cytometry; in the data active = inhibition above about 40%;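 note: 0% = vehicle and 100% = reference inhibitor; higher value means more JC-1 retained so stronger ABCB1 efflux block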
FLuc act counter: firefly luciferase counter-screen for stimulation assays; ATPlite luciferase biochemical, luminescence, 10 min; 0 = ATP-free wells, 1 = DMSO control; activation factor at 10 µM; 200,000 tested, under 10 active; AID 1027;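 active = luciferase activation factor, scaled between plate controls, of at least 2 with compound at 10 µM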
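Assay system: Luciferase/luciferin detection reagent, cell-free biochemical luciferase assay / Read-out: luciferase activation / Benchmarks: No-ATP low control, compound-free enzyme-plus-ATP high control / Medium: PBS buffer for ATP / Detection: luminescence measurement of luciferase light output / Schedule: 10 min at ambient temperature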
FLuc inhib CS: inhibits firefly luciferase, flagging false hits in luciferase inhibition screens | ATPLite firefly luciferase biochemical luminescence, 10 min | inhibition, % at 10 µM | P08659 | 1.5% of 200,000 active;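 active = inhibition above about 50% when tested at 10 µM, limit read from the data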
ABCB6 inh 2: human ABCB6 transporter inhibition. K562-ABCB6 porphyrin accumulation, flow cytometry, 1 h; active compounds read low. fluorescence ratio to DMSO, % at 10 µM. Q9NP58. 0.19% of 360,000 active;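 active = fluorescence ratio to DMSO below 75%, the collection mean minus 3 SD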;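 note: signal is porphyrin accumulated inside mitochondria; 100% equals median channel fluorescence of DMSO control wells; lower ratio means ABCB6 inhibition with less porphyrin fluorescence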
Target sequence (Q9NP58 whole entry, looked up): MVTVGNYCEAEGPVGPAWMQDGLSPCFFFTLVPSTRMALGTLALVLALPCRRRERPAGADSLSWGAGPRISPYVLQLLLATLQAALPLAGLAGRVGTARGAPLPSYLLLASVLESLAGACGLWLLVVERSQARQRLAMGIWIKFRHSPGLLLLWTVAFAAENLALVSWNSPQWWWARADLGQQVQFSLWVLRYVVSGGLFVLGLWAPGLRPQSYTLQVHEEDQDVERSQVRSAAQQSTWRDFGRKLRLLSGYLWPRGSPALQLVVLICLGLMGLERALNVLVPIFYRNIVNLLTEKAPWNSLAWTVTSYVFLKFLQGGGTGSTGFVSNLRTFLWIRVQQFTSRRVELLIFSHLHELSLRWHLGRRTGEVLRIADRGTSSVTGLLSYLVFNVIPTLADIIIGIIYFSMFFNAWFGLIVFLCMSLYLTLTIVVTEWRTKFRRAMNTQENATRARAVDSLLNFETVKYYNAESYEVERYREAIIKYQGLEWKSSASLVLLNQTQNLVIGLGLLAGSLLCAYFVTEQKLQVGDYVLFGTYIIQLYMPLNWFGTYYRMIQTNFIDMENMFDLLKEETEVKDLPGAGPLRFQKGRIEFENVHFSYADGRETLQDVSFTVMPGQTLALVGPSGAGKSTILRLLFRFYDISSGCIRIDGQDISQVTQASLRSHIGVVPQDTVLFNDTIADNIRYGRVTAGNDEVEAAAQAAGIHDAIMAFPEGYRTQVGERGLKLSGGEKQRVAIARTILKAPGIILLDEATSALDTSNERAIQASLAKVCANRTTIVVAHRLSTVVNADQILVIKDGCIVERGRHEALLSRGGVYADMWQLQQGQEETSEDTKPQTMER
Diaph act CS: activates diaphorase or chemically reduces, flagging diaphorase assay artifacts; Diaphorase/resazurin coupled assay, resorufin fluorescence, 16 min; active compounds read high; 1 = vehicle wells, 0 = NADH-free wells; activation factor at 20 µM; 0.005% of 190,000 active;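 active = diaphorase activity raised at least twofold by the compound at 20 µM; inactive = activation factor below 2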
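Material: Purified diaphorase enzyme from Clostridium kluyveri | Buffer or medium: 50 mM HEPES pH 7.4 with 4.542 mM MgCl2, 0.005% Tween 20 | Times: 16 min enzyme reaction, ambient temperature | Signal: Red resorufin fluorescence at 544/590 nm excitation/emission | Measure: Increased resorufin signal from activators or reducing compounds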
ABCG2 inh: inhibitors of human ABCG2 transporter, ABCB1 counter-screen; inhibition, % at 6.6 µM; 0.1% of 190,000 active; Q9UNQ0; IgMXP3 cells, JC-1 efflux, flow cytometry;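 active = inhibition above 80%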;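 note: 0% = DMSO and 100% = nicardipine control wells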
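Assay system – ABCG2 IgMXP3 and barcoded ABCB1 CCRF-Adr cell mix · Input – 3 million cells/mL in well · Reagent – JC-1 fluorescent substrate · Compound – single test compound dose, 6.6 µM final · Timing – 10 min exposure at 25 °C with rotation, no wash · Detection – flow cytometry of retained JC-1 fluorescence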
ABCB1 confirm: inhibits human ABCB1 efflux, confirmed at single point. shares compounds with ABCG2 inh. CCRF-Adr cells, JC-1 efflux, flow cytometry. inhibition, % at 6.6 µM. 7% of 270 active;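 active = inhibition of pump activity above 50%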;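 note: 0% = DMSO and 100% = nicardipine full pump inhibition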
ABCG2 confirm: confirmation of human ABCG2 transporter inhibitors, ABCB1 counter-screen. shares compounds with ABCG2 inh. IgMXP3 cells, JC-1 efflux, flow cytometry. inhibition, % at 6.6 µM. 6% of 270 active;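 active = inhibition above 50%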;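 note: 0% = DMSO wells and 100% = nicardipine pump inhibitor wells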
IgMXP3 fluor: compound fluoresces at 488/530 nm in IgMXP3 cells. shares compounds with ABCG2 inh. compound autofluorescence 488/530 nm, flow; active compounds read high. fluorescence at 6.6 µM. 30% of 270 active. AID 1480;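 active = fluorescence in ABCG2-expressing cells above the plate's control-well mean plus 3 SD, cut at about 15 in these data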;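 note: median cell fluorescence with compound minus that of DMSO-treated control cells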
CCRF-Adr fluor: CCRF-Adr autofluorescence flag for ABCB1 confirmation. shares compounds with ABCG2 inh. AID 1483. fluorescence at 6.6 µM. 30% of 270 active. CCRF-Adr cells, compound autofluorescence 488/530 nm, flow cytometry; active compounds read high;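 active = fluorescence beyond the plate control mean plus 3 SD, with a fluorescence-to-maximum score over 2, cut at about 25 in these data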
ABCB6 blocker 1: blocks the human ABCB6 transporter. shares compounds with ABCB6 inh 2. K562-ABCB6 porphyrin accumulation, flow cytometry, 1 h; active compounds read low. ratio response (% of DMSO), % at 10 µM. 700 tested, under 10 active. AID 602430;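 active = repeat-averaged ratio response below 75% of DMSO, the collection mean minus 3 SD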;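 note: median porphyrin fluorescence at 575 nm with 488 nm excitation from mitochondria; lower ratio means less porphyrin signal so ABCB6 inhibition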
* marks the source's active call; other numbers are inactive results. This is one part of a sample in which hits are shown more often than they occur.

For CC1(C(=O)NS(=O)(=O)c2cccs2)CCN1C(=O)C1(c2ccc(Cl)cc2)CC1 (centres undefined) the results were ABCB6 inh 2 102.
`Cc1ccc(CC(=O)Nc2nnc(-c3ccc(F)cc3)o2)c(C)c1` gave ABCB6 inh 2 74* and ABCB6 blocker 1 100.
For Cc1nn(-c2ccccc2)c2c1C1(C(=O)N(C)c3ccccc31)C(C#N)=C(N)O2 (centres undefined) the results were ABCB1 inh 0, FLuc act counter 1, FLuc inhib CS -5, ABCB6 inh 2 97, Diaph act CS 0.7 and ABCG2 inh 1.
`CCCN(CCC)CCOc1cc(C)ccc1C(C)C` gave ABCB1 inh 137*, FLuc act counter 1, FLuc inhib CS -2, ABCB6 inh 2 98, Diaph act CS 0.8, ABCG2 inh active, ABCB1 confirm 1, ABCG2 confirm -1, IgMXP3 fluor 13 and CCRF-Adr fluor 37*.
For O=C1N(CCCN2C(=O)C3(OCCO3)c3ccccc32)c2ccccc2C12OCCO2 the results were ABCB1 inh 5, FLuc act counter 1.1, FLuc inhib CS -8, ABCB6 inh 2 68*, Diaph act CS 0.9, ABCG2 inh 6 and ABCB6 blocker 1 103.
For CC(C)(C)c1ccc(Cn2nnc3c(=O)[nH]c(C4CCN(C(=O)c5ccco5)CC4)nc32)cc1 the results were ABCB6 inh 2 94 and ABCB6 blocker 1 100.
For CN(C)c1ccc(/C=C2\SC(=S)N(Nc3ncc(C(F)(F)F)cc3Cl)C2=O)cc1 the results were ABCB1 inh 187*, FLuc act counter 1, FLuc inhib CS 2, ABCB6 inh 2 inactive, Diaph act CS 1, ABCG2 inh active, ABCB1 confirm -171, ABCG2 confirm -39, IgMXP3 fluor 228* and CCRF-Adr fluor 391*.
For Cc1cccc(S(=O)(=O)NC(=O)C2(C)CCN2C(=O)Cc2ccc(Cl)cc2Cl)c1 (centres undefined) the results were ABCB6 inh 2 104 and ABCB6 blocker 1 101.
Cc1ccc(C)c(CNS(=O)(=O)c2c(C(=O)N3CCCC3)c(C)n(C)c2C)c1 was read as ABCB6 inh 2 93.
For CCOCCCNc1nc2c(C)cccn2c(=O)c1/C=C1\SC(=S)N(CC(C)C)C1=O the results were ABCB1 inh 48*, FLuc act counter 1.1, FLuc inhib CS -9, ABCB6 inh 2 inactive, Diaph act CS 1.1, ABCG2 inh 141*, ABCB1 confirm 7, ABCG2 confirm 40, IgMXP3 fluor 44* and CCRF-Adr fluor 211*.
For CCCc1ccc(OCc2ccc(C(=O)N3CCSCC3)o2)cc1 the results were ABCB6 inh 2 97.

Screening data: PubChem BioAssay, several laboratories
